A1 inh: inhibitors of the anti-apoptotic protein A1, read as caspase activation | caspase activation, % (concentration not given with the values) | 330,000 tested, 0.066% active | AID 2462 | MEF A1-2A-BIM cells, Caspase-Glo 3/7 luminescence, 3 h; percent of clofoctol response, vehicle zero;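 active means over half of replicate activation scores above 10%, or exactly half above 10 with the replicate mean above 10; inconclusive means replicate mean below 10 yet half the replicates above 10; inactive means over half of replicates below 10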
HKDC1 inh: inhibitors of human hexokinase HKDC1; Q2TB90; recombinant HKDC1, G6PDH/diaphorase resazurin coupled fluorescence; inhibition, % at 20 µM; 340,000 tested, 0.16% active;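 active means inhibition above about 35% when tested at 20 µM, limit read from the data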;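 further: plate controls were DMSO wells with enzyme for no effect and DMSO wells lacking enzyme for full effect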
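Test system: HK5 enzyme. Quantity: 5 µg/mL HK5 final. Reagent: glucose and ATP substrates. Schedule: 90 min reaction incubation at room temperature, dark. Technique: resazurin-to-resorufin fluorescence via G6PDH and diaphorase coupling, 525/613 nm. Control set: DMSO wells with and without enzyme mix.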
AI-2 QS modul: Vibrio harveyi AI-2 quorum sensing modulation; Vibrio harveyi JMH597 AI-2 luminescence/OD600 ratio, 9 h; active compounds read low; strain lacks LuxN and CqsS sensors; 0 = neutral-control median; activity change, % at 7.5 µM; 300,000 tested, 0.4% active; in the data active means activity change below about -75%, passing the limit was not always enough; inconclusive means no clear call, values can overlap the other calls;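 further: luminescence divided by OD600 gain over 9 h not by final OD600 alone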
ATG4B inh: inhibitors of human ATG4B cysteine protease; 340,000 tested, 0.51% active; AID 504462; Q9Y4P1; inhibition, % at 8.33 µM; ATG4B cleavage of LC3-PLA2, NBD-HPC fluorescence, 1 h; in the data active means inhibition above about 40%
HDAC3 inhib: inhibitors of human histone deacetylase 3; O15379; recombinant HDAC3, fluorogenic peptide/trypsin coupled, fluorescence; inhibition, % at 8.3 µM; 320,000 tested, 0.15% active; AID 2718; in the data active means inhibition above about 26%, passing the limit was not always enough; inconclusive means no clear call, values can overlap the other calls
LANA-H2B inh: blocks KSHV LANA binding to histone H2A/H2B; cell-free LANA-H2A/H2B peptide, fluorescence polarization; inhibition, % (test concentration not listed); 320,000 tested, 0.6% active; AID 2629; in the data active means inhibition mostly above about 10%, no sharp cut-off; inactive means mostly below about 6.7%
An asterisk follows results filed as active; ? = inconclusive; . = not tested or not shown; + = active, no number; ! = not active in a repeat. Only some compounds are listed: those with a hit (about 1.8% of all), similar ones and a draw of the others.

SMILES	A1 inh	HKDC1 inh	AI-2 QS modul	ATG4B inh	HDAC3 inhib	LANA-H2B inh
O=C(Nc1c(Br)cc2c(c1Br)Cc1ccccc1-2)C(Cl)Cl	.	-1.6	.	-4.7	.	.
O=C(C1CCCO1)N1CCN(S(=O)(=O)c2cc(C(F)(F)F)ccc2Cl)CC1 (stereo not given)	.	1.2	.	5.7	.	.
COc1ccc2cc(CCC(C)=O)ccc2c1	-0.4	-4.8	15.5	-6.2	9.8	12.5*
CCn1cc(C(=O)OCC(=O)N(C)Cc2ccccc2)c(=O)c2ccc(C)nc21	-0.4	-0.6	9.8	-2.1	0.4	60.7*
COc1ccc(NC(=O)C2CCOC(C)(C)C2)cc1 (stereo not given)	?	1.0	17.1	-5.0	-2.5	2.2
O=Cc1ccc(Sc2nnc(-c3ccccc3)o2)c([N+](=O)[O-])c1	-0.8	42.8*	16.9	48.6*	2.5	4.2
Cc1nnc2n(c1=O)N=C(c1ccc(Cl)cc1)CS2	0.2	-12.7	14.7	-3.5	59.5*	-3.8
CN(C)c1ccc(O)c2c1CC1CC3[C@@H](N(C)C)C(=O)C(C(N)=O)C(=O)[C@]3(O)C(=O)C1C2=O (stereo not given in full)	.	1.7	.	-6.6	.	.
Cc1ccc(SCCCCN2CCNCC2)cc1	1.1	-10.7	23.4	-7.3	4.2	17.6*
O=C(N/N=C/c1ccccc1[N+](=O)[O-])c1ccc2nc[nH]c2c1	0.3	-3.7	16.4	4.9	96.3*	3.5
Cc1noc(C)c1S(=O)(=O)N1CCN(c2ccc([N+](=O)[O-])cc2)CC1	-0.3	1.8	14.4	-5.3	-1.1	14.7*
O=[N+]([O-])c1ccc(NN=Cc2cccc([N+](=O)[O-])c2)cc1	.	-4.1	.	-5.2	.	.
COc1ccc(NC(=O)CCCNC(=O)c2ccc(Cl)cc2)cc1S(=O)(=O)N1CCOCC1	.	-3.1	.	-8.9	.	.
COC(=O)c1cc(C(=O)OCC(=O)NCc2cccs2)cc([N+](=O)[O-])c1	0.1	-1.3	.	-51.4	7.5	-0.5
O=C(COc1ccccc1/C=C1\SC(=O)NC1=O)Nc1ccccc1	1.0	0.2	22.4	9.7	2.6	0.6
CCCc1nc(SCC(=O)c2ccc(F)cc2)c2ccccc2n1	0.0	-1.8	33.4	4.8	33.2*	0.2
CCC1=NNc2cccc3c(OC)ccc1c23	-0.5	.	7.5	.	31.0*	7.0
c1ccc2c(c1)Oc1ccccc1S2	0.5	-0.3	.	3.1	-1.1	41.6*
COCCNC(=S)N1CCN(c2nc(-c3ccc(F)cc3)cs2)CC1	0.3	-4.3	12.6	-3.5	3.3	18.4*
C=CCC[C@H](Cc1ccc(F)cc1)C(=O)OC[C@H](Cc1c[nH]c2ccccc12)NC(=O)[C@H](CC=C)CC(=O)N(CCO)Cc1ccccc1	0.8	3.3	.	0.2	47.0*	-0.8
Cc1ccc2c(c1)C(=O)N1[C@H]3c4cc(C)ccc4OC[C@@H]3[C@H](c3ccccc3)[C@]1(C)C(=O)N2	0.3	-4.9	.	0.7	7.1	103.9*
O=C(Cc1cccs1)NNC(=S)NC(=O)c1ccco1	-0.5	-12.4	-83.8*	1.2	8.3	3.5
Cc1ccccc1CN1CCN(CC(=O)NCc2ccccc2)CC1	0.7	-5.6	12.8	5.6	-0.4	21.0*
CC(C)=CCC/C(C)=C/CC/C(C)=N/O	-0.9	0.9	10.7	-13.3	5.8	11.8*
CN1[C@@H]2CC[C@H]1CC(OC(=O)C(CO)c1ccccc1)C2 (stereo not given in full)	0.2	-2.9	14.5	4.6	2.6	36.2*!
Cc1nn(C)c(C)c1N1C(=O)c2cccc3c(N)ccc(c23)C1=O	?	-6.0	.	-116.7	2.1	132.9*
C=CCNC(=O)CSCc1ccc(Br)cc1	1.2	-4.2	7.9	-1.3	-6.4	5.2
O=C1C=C(c2ccc3ccccc3c2)C[C@@H](c2ccc(F)cc2)C1	1.9	2.1	.	-9.4	1.0	21.3*
Cn1cccc1/C=N/n1c(-c2ccc(C(C)(C)C)cc2)n[nH]c1=S	-0.1	3.0	8.8	-1.7	28.6*	-2.4

Screens: PubChem BioAssay, several laboratories
